Data taken from article PMC5025877 (Circulation research, 2014).
“Also recorded” adds a separate entry of the source. One block for each molecule: values may come before it.

Legend:
Nox1 [1] = test: Nox1 phosphorylation in VSMCs, IP anti-p22phox / Western blot anti-STY; type: cell-based, rat; details: for Nox1 phosphorylation on agonist treatment (other agonists): VSMC, Online Figure III, timing may be agonist dependent
In short: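 A7r5 rat aortic VSMCs in culture were stimulated with TNF-α, with or without PKC inhibitor pretreatment. Nox1 phosphorylation was detected by Western blotting with an anti-phospho-Ser/Thr/Tyr (anti-STY) antibody. n=3.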

Nox1 [2] = test: ROS production by CM-H2DCF fluorescence in VSMCs; type: cell-based, murine
In short: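 Cultured aortic VSMCs from C57Bl6/J (WT) and Nox1-/y mice were pretreated with the test compound (a PKC inhibitor), then stimulated with TNF-α. ROS were imaged by CM-H2DCF fluorescence, with nuclei counterstained with ToPro3.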

NADPH oxidase = type: cell-based, rat; details: VSMC membrane fractions, lucigenin, RLU, n=5–15; for TNF-α-primed NADPH oxidase activity, effect of inhibitor: TNF-α pre-treatment
In short: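 Cultured rat (A7r5) aortic VSMCs were pretreated with the test compound (a PKC inhibitor) or with the flavoenzyme inhibitor DPI, then stimulated with TNF-α. NADPH oxidase activity was measured by lucigenin-enhanced chemiluminescence and reported as relative light units. n=5–15.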

VSMCs = test: VSMC migration to TNF-α; type: cell-based, murine
In short: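 Aortic VSMCs from WT C57Bl6/J and Nox1-/y mice were pretreated with the test compound (a PKC inhibitor), and their migration to TNF-α was counted. n=5–15.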

Nox1 [3] = test: superoxide in intact CosPhox cells with p47phox and NoxA1; type: cell-based; details: TNF-α (10 ng/ml), PDGF-BB (10 ng/ml), AngII (10^-7 M), PMA (10^-6 M), RLU/sec, n=4
In short: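 Cos7 cells stably expressing p22phox (CosPhox) were transfected with p47phox, NoxA1, and either wild-type or T429A Nox1. Superoxide was read as luminescence (RLU/sec) in intact cells immediately after agonist addition. The unstimulated signal was subtracted from the agonist signal, and values were normalized to cell number.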

NoxA1 = NoxA1 membrane recruitment in CosPhox cells; type: cell-based; details: n=4
In short: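 CosPhox cells (Cos7 stably expressing p22phox, p47phox and p67phox) expressed p22phox, NoxA1, and either WT or T429A Nox1. After TNF-α treatment, membrane fractions were isolated and immunoblotted for NoxA1. Whole-cell lysates taken before membrane isolation were probed for GAPDH. n=4 independent experiments.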

p47^phox = test: p47phox membrane recruitment; type: cell-based; details: WT versus T429A Nox1; Online Figure VIII
[4] = molecular target: NoxA1 activation domain (AD); test: ITC binding of NoxA1 AD peptide with Nox1 peptides; details: for Kd: read-out: Kd (affinity) for NoxA1 AD, n=3 independent experiments
[5] = circular dichroism of peptides; type: physicochemical; details: negative dip below 200 nm, near-zero shoulders at longer wavelengths
human recombinant PKC-βI [6] = test: ITC in vitro kinase reaction of recombinant PKC-βI with Nox1 peptide; type: biochemical; details: slow return to baseline after heat of dilution
human recombinant PKC-βI [7] = test: dot blot; type: biochemical; details: anti-p-STY; total peptide by Ponceau staining
In short: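 Input and product of the in vitro PKC-βI kinase reaction on the Nox1 T429 peptide were dot-blotted and probed with anti-p-STY. Total peptide was measured by Ponceau staining. Signal was quantified as the ratio of p-STY to total peptide. A phosphorylated T429 peptide was included.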

[8] = molecular target: T1, phosphorylated Nox1 peptide (peptide containing phosphorylated Nox1 at T429); test: ITC
T1 chain: KLKTQKIYF

Molecule: TNF-α
Nox1 phosphorylation on agonist treatment (Nox1 [1]; cultured A7r5 rat aortic VSMCs, n=3): increased Nox1 phosphorylation
ROS production on TNF-α (Nox1 [2]; WT versus Nox1^-/y VSMCs): robust ROS production in WT but not Nox1^-/y VSMCs
NADPH oxidase activity on TNF-α pre-treatment (NADPH oxidase): primes NADPH oxidase activity
VSMC migration to TNF-α (VSMCs; Nox1^-/y VSMCs compared): requires Nox1
agonist-stimulated cellular superoxide, T429A Nox1 (Nox1 [3]): markedly attenuated
agonist-stimulated cellular superoxide, WT Nox1 (Nox1 [3]): increased
NoxA1 membrane translocation following TNF-α, T429A Nox1 (NoxA1; CosPhox cells with T429A Nox1): prevented
TNF-α-induced NoxA1 membrane recruitment, WT Nox1 (NoxA1; CosPhox cells with p22phox, p47phox, NoxA1, WT Nox1): recruitment of NoxA1 to the membrane
p47phox membrane recruitment on TNF-α (p47^phox): WT but not T429A Nox1 caused a recruitment of p47^phox to the membrane

Molecule: COc1c(C[C@@H](C)OC(=O)Oc2ccc(O)cc2)c2c3c(C[C@@H](C)OC(=O)c4ccccc4)c(OC)c(=O)c4c(O)cc(OC)c(c5c(OC)cc(O)c(c1=O)c52)c43 [CalC, Calphostin C, reference compound]
TNF-α-stimulated Nox1 phosphorylation, effect of pretreatment (Nox1 [1]; cultured A7r5 rat aortic VSMCs, TNF-α, n=3): inhibited
Nox1-dependent ROS production, effect of pretreatment (Nox1 [2]; WT murine VSMCs, TNF-α): abrogated
TNF-α-primed NADPH oxidase activity, effect of inhibitor (NADPH oxidase): completely abolished
TNF-α-mediated migration, effect of pretreatment (VSMCs; WT murine VSMCs, n=5–15): blocked

Molecule: angiotensin II (DRVYIHPF; Angiotensin-2; UniProt P01019 25-32, looked up) [AngII, reference compound]
agonist-stimulated cellular superoxide, T429A Nox1 (Nox1 [3]): markedly attenuated
agonist-stimulated cellular superoxide, WT Nox1 (Nox1 [3]): increased

Molecule: c1ccc2c(c1)[I+]c1ccccc1-2 [DPI]
TNF-α-primed NADPH oxidase activity, effect of inhibitor (NADPH oxidase): completely abolished

Molecule: CCCCCCCCCCCCCC(=O)O[C@@H]1[C@@H](C)[C@@]2(O)[C@@H](C=C(CO)C[C@]3(O)C(=O)C(C)=C[C@@H]23)[C@@H]2C(C)(C)[C@]12OC(C)=O [PMA, phorbol myristate acetate, reference compound]
Nox1 phosphorylation on agonist treatment (other agonists) (Nox1 [1]): phosphorylation of VSMC Nox1 occurs
agonist-stimulated cellular superoxide, T429A Nox1 (Nox1 [3]): does not require phosphorylation of T429
agonist-stimulated cellular superoxide, WT Nox1 (Nox1 [3]): increased

Kd [4]: 1.5 ± 0.3 µM
Molecule: KLKT*QKIYF [pNox1 peptide]
secondary structure by circular dichroism [5]: unstructured; also recorded: characteristic random coil signals

interaction with NoxA1 (in words) [4]: no measurable interaction
Kd [4]: > 100 µM
phosphorylation by PKC-βI (heat of reaction) (human recombinant PKC-βI [6]): substrate for PKC-βI
phosphorylation by PKC-βI, dot blot (human recombinant PKC-βI [7]): confirms phosphorylation
Molecule: KLKTQKIYF [Nox1 peptide]

Kd [8]: 1.5 µM
stoichiometry N [8]: 0.86
B1: NoxA1 activation domain peptide (peptide)
chain: EPVDFLGKAKVVASAIP
modifications: not checked

B2: PDGF-BB: platelet-derived growth factor-BB (protein, UniProt P01127 82-190, looked up)
Platelet-derived growth …: SLGSLTIAEPAMIAECKTRTEVFEISRRLIDRTNANFLVWPPCVEVQRCSGCCNNRNVQCRPTQVQLRPVQVRKIEIVRKKPIFKKATVTLEDHLACKCETVAAARPVT
modifications: homodimer BB
Nox1 phosphorylation on agonist treatment (other agonists) (Nox1 [1]): phosphorylation of VSMC Nox1 occurs
agonist-stimulated cellular superoxide, T429A Nox1 (Nox1 [3]): markedly attenuated
agonist-stimulated cellular superoxide, WT Nox1 (Nox1 [3]): increased
